Experimental data reported in ChEMBL document CHEMBL4513216, “Probing the Open Global Health Chemical Diversity Library for Multistage-Active Starting Points for Next-Generation Antimalarials” (ACS Infect Dis, 2020).

assay: Toxicity liver stage against HepG2, at 10uM; type: cell-based; design: test concentration 10 uM, cell line HepG2-A16-CD81EGFP; details: human, HepG2-A16-CD81EGFP cells; read-out: INHIBITION
Outline: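 Uninfected HepG2-A16-CD81EGFP cells, 3 × 10^3 per well, 1536-well, plated on prespotted compound at 10 μM final, parasite-free screening media added to match infected plates; puromycin 10 μM positive, DMSO 0.5% negative; run in parallel with 48 h PbLuc assay at 37 °C, 5% CO2; viability by CellTiter-Glo luminescence, normalized to controls.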

SMILES | cytotoxicity at 10 µM [%]
CCS(=O)(=O)N1CCc2cc(C(=O)NC)c(NCC3CC3)nc2CC1 | 1.88
COc1cc(N2C[C@H](C(=O)NCC3CC3)[C@@H]3CCO[C@@H]3C2)ncn1 | 2.87
O=C(NCCn1ccnc1)N1CCN(Cc2cccnc2)CC1 | -4.64
CCNc1cc2c(nn1)CCN(C(=O)Cc1noc3ccccc13)C2 | -7.42
C=C(C)COc1cccc(C(=O)N(C)Cc2cc(CC)no2)c1 | -3.42
CCN1CCN(c2ncc(-c3cc(C)no3)c(-c3ccco3)n2)CC1 | -11
CC(O)CN1CCN(Cc2coc(-c3cccc(Cl)c3)n2)CC1 (centres undefined) | -4.73
Cc1ccc2cc(C(=O)N3CCCCC3c3nc[nH]n3)ccc2n1 (centres undefined) | -5.92
COCCCN(Cc1cnc(-c2ccccn2)nc1)C1CCN(C)CC1 | -0.988
CN1CCC(N(C)C[C@H]2CC[C@@H](Cc3ccc4c(cnn4C)c3)O2)CC1 | 5.03
COc1cc2nc(C)n(CC(=O)NCCC(C)C)c(=O)c2cc1OC | -3.79
CC1CCN(S(=O)(=O)NCc2ccccc2Cn2cccn2)CC1 | 7.4
CC(C)(C)n1ncc2c1NC(=O)CC2c1ccccc1 (centres undefined) | 19.2
O=C(NCCNc1ncccn1)N1CC=C(c2ccccc2)CC1 | 12.6
Cc1ncc(S(C)(=O)=O)c(N2CCCCCC2)n1 | -0.972
CC(NC(=O)NCCCN1CCCC1=O)c1ccc(Cl)s1 (centres undefined) | -8.28
COCCNc1nc(N2CCOCC2)nc2nccnc12 | 4.09
COCc1cccc(C(=O)N2C[C@@H]3CC[C@H]2CN(Cc2cscn2)C3)n1 | 5.01
Cc1nc(Nc2cnccn2)cc(C2CCCN(C(C)C)C2)n1 (centres undefined) | -9.03
CC(CNC(=O)c1cc(C2CC2)on1)N1CCc2ccccc21 (centres undefined) | -11.8
COc1ncccc1C(=O)N1CC[C@H]2C[C@@H](c3noc(C)n3)O[C@@H]2C1 | 4.76
CC(=O)NCC1CCC2(CCN(c3nccc(C4CCCC4)n3)CC2)O1 (centres undefined) | -4.43

SMILES | cytotoxicity at 10 µM [%]
Cn1cc(C(=O)NCc2cncc3c2CCN(c2ccccn2)C3)cn1 | -99.6
CCc1cc(=O)[nH]c(NC2CCN(S(=O)(=O)c3ccccc3)CC2)n1 | -5.49
COCC(=O)Nc1ccc([C@@H](O)[C@H]2COCC(=O)N2C)cc1 | 10.3
Cc1cc(Br)oc1C(=O)N1CCCN(CC(N)=O)CC1 | 0.71
Cc1cccc(OCCC(=O)N2CCCN(C(N)=O)CC2)c1C | -6.8
CC(=O)N1CCCCC[C@@H]2[C@@H]1[C@H](c1cccc(F)c1)CN2C(C)=O | 5.21
COc1ccc(S(=O)(=O)N2CCc3ccc(Cl)cc32)cc1C(=O)O | -11.6
CCn1cc2c(n1)C(COCC1CC1)CN(C(=O)c1ccco1)C2 (centres undefined) | 17.6
CCOc1cccc(CNc2cccc(C(=O)OC)c2)c1O | 7.36
Cc1cc(C)cc(OCC(O)CN2CCN(c3nccs3)CC2)c1 (centres undefined) | -7.32
CC(NC(=O)c1ccnn1C)c1ccc(OCC2CC2)c(F)c1 (centres undefined) | 48.8
CC(C)c1csc(C2CCCN(C(=O)c3ncccn3)C2)n1 (centres undefined) | 6.3
CCc1c(C)nc2cc(C3CCN(Cc4cccc(F)c4)C3)nn2c1O (centres undefined) | -6.43
c1cnn(CCNCc2ccc(N3CCCCC3)cc2)c1 | -10.1
CC(C)c1ncc(CN2CCC(CO)C2)cn1 (centres undefined) | -25.8
CN(C)CCN1C[C@@H]2OCCN(Cc3cnn(C)c3)[C@@H]2C1 | -140
O=C(c1cccnc1N1CCOCC1)N1CCCC(n2cccn2)C1 (centres undefined) | 0.985
CCc1nc(CN2CCCC(NCc3ccc(C(N)=O)cc3)C2)no1 (centres undefined) | -12.3
NC(=O)C(NC1CCN(CC2CCCCC2)CC1)c1ccc(F)cc1 (centres undefined) | -5.14
O=C(NC1CC1)C1CN(C(=O)c2cnccn2)C1 | -10.2
Cc1cccc(CN2CCc3ncnc(C)c3CC2)n1 | -17.4
O=C(NC1(c2nccs2)CCCC1)c1cc(C2CC2)on1 | 6.65

SMILES | cytotoxicity at 10 µM [%]
COC(=O)c1ccc(C(=O)NS(=O)(=O)c2cncc(Br)c2)cc1 | 9.95
O=C(NCCNc1ccc(C(F)(F)F)cn1)c1ccoc1 | -2
O=C(CN1CCN(c2ccnc3c(F)ccc(F)c23)CC1)N1CCCC1 | 17.4
O=C(c1ccsc1)N1CCN2C[C@H](OCc3cccnc3)C[C@H]2C1 | 0.59
CCOCCNCc1cc(O)c2cc(C)ccc2n1 | -2.04
CCC(=O)N1CCN(Cc2cnc(C)nc2)[C@H]2CS(=O)(=O)C[C@H]21 | 12.3
Cc1cccc(N2CCN(CCS(=O)(=O)c3ccc(Br)cc3)CC2)c1C | 21.9
CCn1ccnc1CN1CCN(CC(=O)NC2CCOCC2)CC1 | -6.22
CCOC(=O)NC(CNC(=O)CCc1ccccn1)CC(C)C (centres undefined) | -4.61
O=C(CCn1ccc2ccc(Br)cc21)/N=c1\[nH]nc(C2CCCO2)s1 (centres undefined) | -9.46
COc1ncccc1C(=O)N1CC[C@]2(C[C@@H](Oc3cccnc3)CO2)C1 | 4.43
COc1ncccc1CN1C[C@@H]2COC[C@]2(COc2cccnc2)C1 | -0.182
CCC(CO)NCc1ccc(-c2ccc(F)c(Cl)c2)o1 (centres undefined) | 5.24
CN(C)CCN(C)S(=O)(=O)CC1CCOCC1 | -5.38
NCCCC(=O)NCC1(O)CCCN(c2ccnc3cccnc23)C1 (centres undefined) | 3.71
Cc1ccc(-c2nc(CN3CCn4c(nnc4C4CC4)C3)co2)c(C)c1 | -24.7
Cc1nnc([C@@H]2CC[C@@H]3[C@@H](CCN3C3CCOCC3)O2)o1 | 8.58
COCCC(=O)N1CCOCC2(CCN(Cc3cccs3)C2)C1 (centres undefined) | -7.83
COc1ccc(NC(=O)C(c2ccc(OC)cc2)N2CCOCC2)cc1 (centres undefined) | -3.39
CC1CCCN(C(=O)c2occc2COc2cccc(C#N)c2)C1 (centres undefined) | 4.57
CC(C)(C)C(=O)NC(c1nccs1)C1CCN(CC2CCCCC2)CC1 (centres undefined) | 6.5
CN(C)C(=O)N1C[C@H]2CC[C@@H](C1)N(C(=O)c1c(Cl)cccc1Cl)C2 | 7.2

SMILES | cytotoxicity at 10 µM [%]
CCOC(=O)C1CCN(C(=O)c2cc(OCC)c3ccoc3c2)CC1 | 34.4
CN(Cc1ccccc1)CC1(O)CCCN(Cc2ccc(F)cc2)C1=O (centres undefined) | -14.6
O=C([C@H]1CC[C@@H]2[C@@H](CCN2C2CCOCC2)O1)N1CCOCC1 | -0.824
CC(NC(=O)NCCc1ccc(Cl)s1)c1ccccn1 (centres undefined) | -3.07
Cc1nccn1-c1ccc(CNS(=O)(=O)N2CCC(C)CC2)cn1 | 1.28
NC(=O)N1CCC2(CC1)CC(=O)N(CC1CCCO1)c1ccccc12 (centres undefined) | 5.56
Cc1cc(NC(=O)NCCc2ccccc2)n(C)n1 | -9.19
Cc1ncsc1CNC(=O)N(Cc1ccccc1)CC(C)(C)O | -10.2
O=C(CCn1c(=O)oc2ccccc21)NCC(O)c1ccc(Cl)cc1 (centres undefined) | -1.25
O=C(NCCNc1cnccn1)N1CC=C(c2ccc(O)cc2)CC1 | 18.6
Cc1cc(C(=O)Nc2ccc(OC3CCOCC3)c(C)c2)[nH]n1 | -8.03
Cc1ccc(C)c(OCC(O)CN(C)CC(=O)Nc2cc(C)on2)c1 (centres undefined) | -14.4
CCC(CC)c1cc(C(=O)N2CCN(C(C)C(N)=O)CC2)on1 (centres undefined) | 5.82
O=C(CCc1nc(C2CC2)no1)c1ccc(F)c(F)c1 | 0.923
CCN(Cc1ccc2c(c1)OCCO2)C(=O)NC(C)Cn1ccnc1 (centres undefined) | -2.79
CC(C)[C@H]1CN(Cc2nccn2C)C[C@@H]1NC(=O)COCC(N)=O | -0.0298
Cc1ncnc2c1CCN(S(=O)(=O)C1CC1)CC2 | -108
CN1C(=O)CO[C@H](c2ccc(NC(=O)NC(C)(C)C)cc2)[C@H]1CO | -0.973
CCCN(CCC)Cc1nnsc1Cl | 10.3
COc1cc(C(=O)NS(=O)(=O)c2cncc(Br)c2)cc(OC)c1C | 4.77
CCc1nc(N2CCC3(CC2)[C@H](O)C[C@@H]3O)ncc1C | 6.02
O=C(c1ccccc1F)N1CC2(CCNCC2)c2cc(Cl)ccc21 | -3.31

SMILES | cytotoxicity at 10 µM [%]
O=C(c1ncoc1C1CC1)N1CCCN(CCCc2ccccc2)CC1 | -2.78
Cc1ncc(CNC2CC(=O)N(CCc3ccc(F)cc3)C2)n1C (centres undefined) | -0.309
CCc1nn(C)c(Cl)c1CN1CCC(Cc2nncn2C)CC1 | -1.52
Cn1ccc(CN2CCC(OCCc3ccccc3)CC2)cc1=O | -4.43
O=C1[C@H]2CN(Cc3ccco3)C[C@H]2CN1c1ccsc1 | -71.9
Cc1cc(C(=O)N2CCN(Cn3cc(Cl)cn3)CC2)on1 | -6.81
COCCCSc1ccc(NCc2scnc2C)cc1 | 55.3
CCOCC1CN(Cc2cccs2)Cc2nn(C)cc21 (centres undefined) | -75.2
O=C(Nc1cc(-c2ccncc2)no1)C1CC1 | -4.18
CC(NC(=O)NCc1cccnc1N(C)C)c1ccc(F)cc1 (centres undefined) | -1.19
CCS(=O)(=O)CCNC(=O)[C@@]12CNC[C@@H]1CN(C1CCCC1)C2 | -20.3
CCOC(=O)CC1(Nc2nc(C)nc3c2cnn3C)CCCCC1 | 5.03
CCn1cc(CN2CCN(C(=O)c3cc(C)c(C)s3)CC2)c(C)n1 | 2.07
O=C(c1cc(-c2cn[nH]c2)nc2ccc(F)cc12)N1CCSCC1 | -0.0178
CS(=O)(=O)N1CCCC12CCN(Cc1nccs1)C2 (centres undefined) | 2.26
COc1ccc(NC(=O)C(C)(C)C)cc1OCc1cccnc1 | -41.1
Cc1cnn(CC2CN(CC(=O)NCCc3cccs3)CCO2)c1 (centres undefined) | 1.88
CCNC(=O)Cc1ccc(NC(=O)NC(CC)CC)cc1 | -6.93
CS(=O)(=O)NCCC1CCCN(Cc2ccccc2F)C1 (centres undefined) | -1.25
COc1ccc(CNCc2nnc3n2CC(C(F)(F)F)CC3)cc1 (centres undefined) | 3.27
Cc1cc(NC(=O)NCC(C)O)n(C)n1 (centres undefined) | 1.69
